The values below come from ChEMBL document CHEMBL3351851, “Discovery and optimization of novel small-molecule HIV-1 entry inhibitors using field-based virtual screening and bioisosteric replacement” (Bioorg Med Chem Lett, 2014).

For experiment [1], the system named is Human immunodeficiency virus 1. The experiment in a line: Antiviral activity against HIV1 pseudotyped virus expressed in human U87 cells co-expressing AMLV envelope after 48 hrs by cell-based luciferase reporter gene assay. The experiment is classed as functional, organism-based. As to conditions: u-87mg atcc; call rule not given here. Summed up: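 Single-round infection of U87-CD4/CCR5 or U87-CD4/CXCR4 cells (seeded at 1.2x10⁴/well, infected next day) with 20 ng p24 per well of luciferase-reporter pseudovirus made in 293T cells using pNL4-3-LucR⁺E⁻. Compounds were applied in six to nine serial dilutions (1:10 or 1:5) alongside DMSO, in triplicate. Luciferase was read at 48 h, and percent infection was taken relative to DMSO wells.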
(In general: A reporter such as luciferase makes a cellular process visible.)

Experiment [2] relates to Human immunodeficiency virus 1. Nature of the experiment: Antiviral activity against Human immunodeficiency virus type 1 (isolate YU2) pseudotyped virus expressed in human U87 cells after 48 hrs by cell-based luciferase reporter gene assay. The experiment is classed as functional, U-87MG ATCC. To be noted: Human immunodeficiency virus 1, isolate YU2, U-87 MG. Summed up: (§1)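 Envelope-pseudotyped, single-round luciferase-reporter virus was made in 293T cells co-transfected with pNL4-3-LucR+E- and the matching Env vector. U87-CD4/CCR5 or U87-CD4/CXCR4 cells were seeded at 1.2x10⁴ per well and infected next day with 20 ng p24 per well plus compound (6–9 dilutions, 1:10 or 1:5, triplicate) or DMSO. Luciferase was read at 48 h; % infection is relative to DMSO wells.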

Experiment [3] concerns Human immunodeficiency virus 1. Nature of the experiment: Antiviral activity against Human immunodeficiency virus type 1 (JRCSF ISOLATE) pseudotyped virus expressed in human U87 cells after 48 hrs by luciferase reporter gene assay. The experiment is classed as functional, cell-based, U-87MG ATCC. As to conditions: Human immunodeficiency virus 1, JRCSF ISOLATE, U-87 MG. Summed up:
as §1

Experiment [4] relates to Human immunodeficiency virus 1. The experiment in a line: Antiviral activity against HIV1 isolate Hxbc2 pseudotyped virus expressed in human U87 cells after 48 hrs by luciferase reporter gene assay. In kind it is functional, organism-based, U-87MG ATCC. As to conditions: Human immunodeficiency virus 1, isolate Hxbc2, U-87 MG. The method in brief: as §1
Experiment [5] has as its system Human immunodeficiency virus 1. The experiment in a line: Antiviral activity against HIV1 subtype C isolate 98US_MSC5016 infected in human PBMC. The experiment is classed as functional, organism-based. As to conditions: Human immunodeficiency virus 1, isolate 98US_MSC5016.
Experiment [6] in a line: Antiviral index, ratio of TC50 for human PBMC to IC50 for HIV1 subtype C isolate 98US_MSC5016.
Experiment [7] relates to Human immunodeficiency virus 1. The experiment in a line: Antiviral activity against HIV1 subtype B isolate 91US004 infected in human PBMC. In kind it is functional, organism-based. To be noted: Human immunodeficiency virus 1, isolate 91US004.
Experiment [8] can be described thus: Antiviral index, ratio of TC50 for human PBMC to IC50 for HIV1 subtype B isolate 91US004.
Experiment [9] deals with Human immunodeficiency virus 1. Nature of the experiment: Antiviral activity against HIV1 subtype A isolate 92UG037 infected in human PBMC. In kind it is functional, organism-based. To be noted: Human immunodeficiency virus 1, isolate 92UG037.
The test system of experiment [10] is Human immunodeficiency virus 1. The experiment in a line: Antiviral activity against HIV1 subtype B isolate 94US_33931N infected in human PBMC. The experiment is classed as functional, organism-based. To be noted: Human immunodeficiency virus 1, isolate 94US_33931N.
Experiment [11] concerns Human immunodeficiency virus 2. Nature of the experiment: Antiviral activity against HIV2 isolate CDC310319 infected in human PBMC. To be noted: Human immunodeficiency virus 2, isolate CDC310319. The experiment is classed as functional, organism-based.
Experiment [12] has as its system Human immunodeficiency virus 1. The experiment in a line: Antiviral activity against HIV1 subtype D isolate 99UG_A07412M1 infected in human PBMC. The experiment is classed as functional, organism-based. As to conditions: Human immunodeficiency virus 1, isolate 99UG_A07412M1.
Experiment [13] in a line: Antiviral index, ratio of TC50 for human PBMC to IC50 for HIV1 subtype D isolate 99UG_A07412M1.
The nature of experiment [14]: Antiviral index, ratio of TC50 for human PBMC to IC50 for HIV1 subtype B isolate 94US_33931N.
The nature of experiment [15]: Antiviral index, ratio of TC50 for human PBMC to IC50 for HIV1 subtype A isolate 92UG037.

Each structure is given as a SMILES string.

A word on the IC50: it is the point on the concentration scale where inhibition reaches its midpoint. Lower therefore signals inhibition by little substance. Turning to `O=C(CSc1ncnc2sccc12)N1CCN(C(=O)c2cccs2)CC1`, the results for the IC50 result in experiment [1] and in [2] were “Not Active” and 33700 nM, respectively.

Regarding `O=C(c1ccccc1)N1CCN(C(=O)c2ccc3c4c(cccc24)CC3)CC1`, the IC50 entry in experiment [1] was “Not Active”; in [2], 13100 nM.

As to `O=C(COc1cccc2ccccc12)N1CCN(C(=O)c2ccccc2)CC1`, the IC50 entry in experiment [1] was “Not Active”; in experiment [2], 53500 nM.

Take `O=C(Cc1cccc2ccccc12)N1CCN(C(=O)c2ccco2)CC1`: the IC50 result in [1] was “Not Active”; in experiment [2], 79400 nM.

For `Cc1cc(C)nc(SCC(=O)N2CCN(C(=O)c3ccccc3)CC2)n1`, the IC50 result in experiment [1] is “Not Active”; in experiment [2] it was 153000 nM.

In the case of `O=C(c1ccccc1)N1CC2CN(C(=O)c3ccc4c5c(cccc35)CC4)CC2C1` (stereo not given), the IC50 result in experiment [1] was “Not Active”; in experiment [3], 100000 nM.

In the case of `COc1cnc(Cl)c2[nH]cc(C(=O)C(=O)N3CC4CN(C(=O)c5ccccc5)CC4C3)c12` (stereo not given), the IC50 entry in [1] is “Not Active”; in [4] it was 16800 nM; in [3], 980 nM.

Take `COc1ncc(OC)c2c(C(=O)C(=O)N3CC4CN(C(=O)c5ccccc5)CC4C3)c[nH]c12` (stereo not given): the IC50 result is “Not Active” in experiment [1], 190 nM in experiment [4] and 90 nM in experiment [3].

Consider `COc1cnc(-n2cnc(C)n2)c2[nH]cc(C(=O)C(=O)N3CC4CN(C(=O)c5ccccc5)CC4C3)c12` (stereo not given), for which the IC50 entry is “Not Active” in experiment [1], 1 nM in [4] and 0.8 nM in [3].

In the case of `COc1cnc(-n2cnc(C)n2)c2[nH]cc(C(=O)C(=O)N3CC4CN(C(=O)C5=CCCCC5)CC4C3)c12` (stereo not given), the IC50 in [5] is 3900 nM; in experiment [1], “Not Active”; in [7], 195 nM; in [9], 25200 nM; in experiment [10], 0.6 nM; in experiment [11] it was more than 100000 nM. For the same compound, the values for the IC50 in [4], in experiment [12] and in experiment [3] were 0.6 nM, 490 nM and 2 nM, respectively. For the same compound, the Ratio in experiment [6] is more than 25.6; in experiment [8], more than 513; in [13], more than 204; in experiment [14], more than 166666; in experiment [15], more than 3.97.
